Data published in ChEMBL document CHEMBL4196128 (ACS Med Chem Lett, 2018).

Assays:
[1] = Protein binding in human plasma at 10 uM; assay type: ADME, cell-free; conditions: read-out: PPB
[2] = Apparent permeability across basolateral to apical side in human Caco2 cells; assay type: ADME, cell-based; conditions: Caco-2, read-out: permeability
COLO 205 [3] = experiment: Antitumor activity against human COLO205 cells xenografted in nude mouse assessed as tumor regression at 60 mg/kg, po bid measured after 28 days relative to control; assay type: functional
Procedure, shortened: (§1)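 Female nude mice carrying Colo-205 human colon tumor xenografts were randomized to oral dosing twice daily at 20, 40 or 60 mg/kg, or to vehicle. After 28 days of treatment, tumor growth inhibition or tumor regression was assessed relative to vehicle control, with P-value testing.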

[4] = Mean residence time in Sprague-Dawley rat at 3 mg/kg, iv; assay type: ADME, organism-based; conditions: in vivo
Procedure, shortened: (§2)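 Intravenous dosing in male CD1 mice (10 mg/kg, n = 30), Sprague–Dawley rats (3 mg/kg, n = 3), beagle dogs (3 mg/kg, n = 3) and cynomolgus monkeys (1 mg/kg, n = 3). Vehicle was aqueous 20% hydroxypropyl-β-cyclodextrin. Mean residence time and steady-state volume of distribution were taken from plasma concentration–time profiles as mean parameters.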

[5] = Protein binding in dog plasma at 10 uM; assay type: ADME, cell-free, Canis lupus familiaris; conditions: read-out: PPB
[6] = Half life in Sprague-Dawley rat at 3 mg/kg, iv; assay type: ADME, organism-based; conditions: in vivo
Procedure, shortened: (§3)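 The compound was given intravenously as an aqueous solution in 20% hydroxypropyl-β-cyclodextrin. Animals were male CD1 mice (10 mg/kg, n = 30), Sprague–Dawley rats (3 mg/kg, n = 3), beagle dogs (3 mg/kg, n = 3) and cynomolgus monkeys (1 mg/kg, n = 3). Plasma concentration–time data gave mean AUC(0–∞), half-life, mean residence time, clearance and Vd,ss.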

[7] = Tmax in Beagle dog at 30 mg/kg, po; assay type: ADME, organism-based, Canis lupus familiaris; conditions: in vivo
Procedure, shortened: (§4)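 Oral dosing in male CD1 mice (30 mg/kg, n = 27), Sprague–Dawley rats (10 mg/kg, n = 3), beagle dogs (30 mg/kg, n = 3) and cynomolgus monkeys (10 mg/kg, n = 3). Mean Tmax was read from plasma concentration–time data. Bioavailability was derived from oral AUC(0–∞) compared with intravenous AUC.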

[8] = Clearance in Beagle dog at 3 mg/kg, iv; assay type: ADME, organism-based, Canis lupus familiaris; conditions: in vivo; procedure, shortened: as §3
[9] = Apparent permeability across apical to basolateral side in human Caco2 cells; assay type: ADME, cell-based; conditions: Caco-2, read-out: permeability
Mus musculus = experiment: Oral bioavailability in CD1 mouse at 30 mg/kg; assay type: ADME, organism-based; conditions: in vivo; procedure, shortened: as §4
COLO 205 [10] = experiment: Antitumor activity against human COLO205 cells xenografted in nude mouse assessed as tumor growth inhibition at 20 mg/kg, po bid measured after 28 days relative to control; assay type: functional; conditions: COLO 205, po, 672 h, read-out: TGI; procedure, shortened: as §1
Cytochrome P450 2C9 = Cytochrome P450 2C9 (Homo sapiens, UniProt P11712); experiment: Inhibition of CYP2C9 (unknown origin) co-incubated with substrate; assay type: ADME
hERG (KCNH2) = hERG (KCNH2) (Homo sapiens, UniProt Q12809); experiment: Inhibition of human ERG at 600 nM by voltage clamp method relative to control
COLO 205 [11] = experiment: Antitumor activity against human COLO205 cells xenografted in nude mouse assessed as tumor growth inhibition at 40 mg/kg, po bid measured after 28 days relative to control; assay type: functional; conditions: COLO 205, po, 672 h, read-out: TGI; procedure, shortened: as §1
[12] = molecular target: Mitogen-activated protein kinase 3 (Homo sapiens, UniProt P27361); experiment: Inhibition of ERK1 (unknown origin) using peptide substrate measured after 45 mins by IMAP assay
[13] = Volume of distribution at steady state in Beagle dog at 3 mg/kg, iv; assay type: ADME, organism-based, Canis lupus familiaris; conditions: in vivo, read-out: Vdss; procedure, shortened: as §2
[14] = Tmax in monkey at 10 mg/kg, po; conditions: cynomolgus monkey, in vivo
[15] = Tmax in Sprague-Dawley rat at 10 mg/kg, po; assay type: ADME, organism-based; conditions: in vivo; procedure, shortened: as §4
[16] = Volume of distribution at steady state in Sprague-Dawley rat at 3 mg/kg, iv; assay type: ADME, organism-based; conditions: in vivo, read-out: Vdss; procedure, shortened: as §2
Cytochrome P450 1A2 = molecular target: T1, Cytochrome P450 1A2 (Homo sapiens, UniProt P05177); experiment: Inhibition of CYP1A2 (unknown origin) preincubated followed by substrate addition; assay type: ADME
T1 sequence (P05177 whole entry): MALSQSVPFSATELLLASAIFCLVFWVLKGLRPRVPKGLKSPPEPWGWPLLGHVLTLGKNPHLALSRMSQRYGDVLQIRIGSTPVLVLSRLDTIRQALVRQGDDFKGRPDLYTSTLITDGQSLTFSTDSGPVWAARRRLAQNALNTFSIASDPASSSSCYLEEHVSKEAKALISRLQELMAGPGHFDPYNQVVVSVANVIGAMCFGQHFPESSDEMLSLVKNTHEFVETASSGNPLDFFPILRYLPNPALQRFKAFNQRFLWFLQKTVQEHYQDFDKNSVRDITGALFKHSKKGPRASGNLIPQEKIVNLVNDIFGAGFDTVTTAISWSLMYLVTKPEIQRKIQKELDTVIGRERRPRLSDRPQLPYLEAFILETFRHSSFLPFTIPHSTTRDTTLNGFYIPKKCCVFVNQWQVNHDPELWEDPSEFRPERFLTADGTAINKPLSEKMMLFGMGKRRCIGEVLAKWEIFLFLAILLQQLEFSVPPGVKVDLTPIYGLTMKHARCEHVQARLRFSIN

[17] = Protein binding in monkey plasma at 10 uM; assay type: ADME, cell-free, Macaca mulatta; conditions: rhesus monkey, read-out: PPB
[18] = Protein binding in Sprague-Dawley rat plasma at 10 uM; assay type: ADME, cell-free; conditions: read-out: PPB
[19] = Clearance in monkey at 1 mg/kg, iv; conditions: cynomolgus monkey, in vivo
Caspase (Homo sapiens) = Caspase (Homo sapiens) (UniProt P49662+P55211+P42574+P51878+P55212+P55210+Q14790+P29466+P42575+Q92851+P31944+Q6UXS9); experiment: Activation of caspase (unknown origin); assay type: protein assay
[20] = Mean residence time in Beagle dog at 3 mg/kg, iv; assay type: ADME, organism-based, Canis lupus familiaris; conditions: in vivo; procedure, shortened: as §2
[21] = Mean residence time in monkey at 1 mg/kg, iv; conditions: cynomolgus monkey, in vivo

Chain of Mitogen-activated protein kinase 3 (P27361 whole entry): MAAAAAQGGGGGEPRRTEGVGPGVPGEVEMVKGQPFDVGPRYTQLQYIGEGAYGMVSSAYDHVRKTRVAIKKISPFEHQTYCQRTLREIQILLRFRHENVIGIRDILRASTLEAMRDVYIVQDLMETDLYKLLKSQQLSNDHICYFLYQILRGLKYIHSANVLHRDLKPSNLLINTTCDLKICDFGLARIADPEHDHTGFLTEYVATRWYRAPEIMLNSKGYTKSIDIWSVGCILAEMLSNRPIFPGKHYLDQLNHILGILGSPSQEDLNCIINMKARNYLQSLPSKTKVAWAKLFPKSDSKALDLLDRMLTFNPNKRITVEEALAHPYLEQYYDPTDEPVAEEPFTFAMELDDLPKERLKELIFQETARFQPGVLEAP
Chain of hERG (KCNH2) (Q12809 whole entry): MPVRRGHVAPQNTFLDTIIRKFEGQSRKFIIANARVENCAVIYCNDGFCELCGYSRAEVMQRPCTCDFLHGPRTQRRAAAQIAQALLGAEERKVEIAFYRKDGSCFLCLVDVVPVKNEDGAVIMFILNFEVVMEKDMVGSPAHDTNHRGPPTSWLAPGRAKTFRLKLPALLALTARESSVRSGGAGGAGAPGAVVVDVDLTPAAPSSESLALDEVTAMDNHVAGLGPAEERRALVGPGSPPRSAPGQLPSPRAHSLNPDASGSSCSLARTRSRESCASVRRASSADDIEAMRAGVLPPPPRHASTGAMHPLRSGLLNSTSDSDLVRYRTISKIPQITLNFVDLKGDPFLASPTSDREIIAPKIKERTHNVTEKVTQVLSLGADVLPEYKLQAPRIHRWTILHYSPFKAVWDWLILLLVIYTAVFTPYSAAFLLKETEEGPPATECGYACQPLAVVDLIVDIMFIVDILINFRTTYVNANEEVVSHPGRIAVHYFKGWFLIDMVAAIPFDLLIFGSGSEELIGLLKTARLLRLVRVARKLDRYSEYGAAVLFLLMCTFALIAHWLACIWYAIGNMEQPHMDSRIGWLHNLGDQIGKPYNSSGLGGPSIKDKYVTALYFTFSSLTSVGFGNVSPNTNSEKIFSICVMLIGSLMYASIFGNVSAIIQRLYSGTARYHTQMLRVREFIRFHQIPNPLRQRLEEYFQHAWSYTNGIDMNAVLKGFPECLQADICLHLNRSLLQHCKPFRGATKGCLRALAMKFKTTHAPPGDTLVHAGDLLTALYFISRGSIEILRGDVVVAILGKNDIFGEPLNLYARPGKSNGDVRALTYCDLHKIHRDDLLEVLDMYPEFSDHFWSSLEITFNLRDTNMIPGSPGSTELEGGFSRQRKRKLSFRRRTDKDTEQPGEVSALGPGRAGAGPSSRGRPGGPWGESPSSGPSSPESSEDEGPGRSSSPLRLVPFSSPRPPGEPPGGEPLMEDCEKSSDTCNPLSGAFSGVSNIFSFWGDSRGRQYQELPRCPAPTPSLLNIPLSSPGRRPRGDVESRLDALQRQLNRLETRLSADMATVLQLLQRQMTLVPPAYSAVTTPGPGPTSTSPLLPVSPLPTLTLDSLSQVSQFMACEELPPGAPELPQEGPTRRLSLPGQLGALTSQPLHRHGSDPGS
Chain of Cytochrome P450 2C9 (P11712 whole entry): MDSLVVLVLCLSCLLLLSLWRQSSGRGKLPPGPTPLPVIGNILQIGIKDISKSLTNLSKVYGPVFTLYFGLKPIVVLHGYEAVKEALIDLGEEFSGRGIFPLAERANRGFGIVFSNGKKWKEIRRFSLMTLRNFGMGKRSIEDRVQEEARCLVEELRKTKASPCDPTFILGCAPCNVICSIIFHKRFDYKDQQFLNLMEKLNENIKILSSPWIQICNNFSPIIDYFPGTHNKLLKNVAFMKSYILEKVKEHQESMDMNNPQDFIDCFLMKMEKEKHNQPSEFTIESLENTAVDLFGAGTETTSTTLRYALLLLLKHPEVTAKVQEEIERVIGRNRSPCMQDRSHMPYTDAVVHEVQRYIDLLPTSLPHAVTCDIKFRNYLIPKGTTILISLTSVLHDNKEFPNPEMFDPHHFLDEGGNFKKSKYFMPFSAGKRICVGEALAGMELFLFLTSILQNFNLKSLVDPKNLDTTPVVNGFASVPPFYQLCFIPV

Structure (SMILES): CS[C@@]1(C(=O)Nc2ccc3[nH]nc(-c4ccc(OC(C)C)nc4)c3c2)CCN(CC(=O)N2CC=C(c3ccc(-c4ncn(C)n4)cc3)CC2)C1 [MK-8353]
- fraction unbound at 10 µM [1]: < 0.01
- Papp B→A [2]: 40 ×10⁻⁶ cm/s
- Activity (COLO 205 [3]): 40%
- MRT [4]: 2.3 h
- fraction unbound at 10 µM [5]: < 0.01
- half-life [6]: 1.6 h
- Tmax [7]: 4 h
- clearance [8]: 3.9 mL/min/kg
- Papp A→B [9]: 13.4 ×10⁻⁶ cm/s
- F (Mus musculus): 80%
- inhibition in vivo at 20 mg/kg (COLO 205 [10]): 37%
- IC50 (Cytochrome P450 2C9): > 5000 nM
- inhibition at 0.6 µM (hERG (KCNH2)): 16%
- inhibition in vivo at 40 mg/kg (COLO 205 [11]): 88%
- IC50 [12]: 20 nM
- Vd [13]: 0.9 L/kg
- Tmax [14]: 1.4 h
- Tmax [15]: 1.7 h
- Vd [16]: 0.1 L/kg
- inhibition (INH) (Cytochrome P450 1A2): Not Active
- fraction unbound at 10 µM [17]: < 0.01
- fraction unbound at 10 µM [18]: < 0.01
- clearance [19]: 17.9 mL/min/kg
- Activity (Caspase (Homo sapiens)): 185 nM
- MRT [20]: 4 h
- MRT [21]: 1.9 h
